Assay results published in ChEMBL document CHEMBL4811251 (Eur J Med Chem, 2021).

Legend:
[1] = biological target: Receptor-type tyrosine-protein kinase FLT3 (Homo sapiens) (UniProt P36888); assay: Inhibition of human FLT3 at 1 uM using EAIYAAPFAKKK as substrate incubated for 40 mins in presence of [gamma-33ATP] by scintillation counting based radiometry assay relative to control
[2] = tested on: MV4-11; assay: Induction of apoptosis in human MV4-11 cells assessed as early apoptotic cells at 3 uM after 72 hrs by Annexin V FITC/PI staining based flow cytometry analysis (reference value: 2.73%); format: functional
[3] = tested on: MV4-11; assay: Induction of cell cylce arrest in human MV4-11 cells assessed as accumulation of cells at G2 phase at 3 uM after 72 hrs by RNase A/propidium iodide staining based flow cytometry (reference value: 12.61%); format: functional
In short: (§1)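 MV4-11 cells were seeded at 8 × 10⁴, held overnight at 37 °C with 5% CO2, then treated 72 h at 3 or 10 µM against a DMSO diluent control. Pellets were fixed in 70% ethanol on ice for 15 min, then stained 1 h at room temperature with PI, 0.1 mg/mL RNase A and 0.05% Triton X-100. Sub-G1, G1, S and G2/M fractions were read by flow cytometry.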

[4] = Tmax in Sprague-Dawley rat at 5 mg/kg, iv measured upto 24 hrs by LC/MS/MS analysis; format: ADME, organism-based; settings: in vivo
[5] = biological target: T1, Leucine-rich repeat serine/threonine-protein kinase 2 (Homo sapiens, UniProt Q5S007); assay: Inhibition of human LRRK2 using RLGRDKYKTLRQIRQ as substrate after 40 mins in presence of [gamma-33ATP] by scintillation counting based radiometry assay
T1 sequence (Q5S007 whole entry): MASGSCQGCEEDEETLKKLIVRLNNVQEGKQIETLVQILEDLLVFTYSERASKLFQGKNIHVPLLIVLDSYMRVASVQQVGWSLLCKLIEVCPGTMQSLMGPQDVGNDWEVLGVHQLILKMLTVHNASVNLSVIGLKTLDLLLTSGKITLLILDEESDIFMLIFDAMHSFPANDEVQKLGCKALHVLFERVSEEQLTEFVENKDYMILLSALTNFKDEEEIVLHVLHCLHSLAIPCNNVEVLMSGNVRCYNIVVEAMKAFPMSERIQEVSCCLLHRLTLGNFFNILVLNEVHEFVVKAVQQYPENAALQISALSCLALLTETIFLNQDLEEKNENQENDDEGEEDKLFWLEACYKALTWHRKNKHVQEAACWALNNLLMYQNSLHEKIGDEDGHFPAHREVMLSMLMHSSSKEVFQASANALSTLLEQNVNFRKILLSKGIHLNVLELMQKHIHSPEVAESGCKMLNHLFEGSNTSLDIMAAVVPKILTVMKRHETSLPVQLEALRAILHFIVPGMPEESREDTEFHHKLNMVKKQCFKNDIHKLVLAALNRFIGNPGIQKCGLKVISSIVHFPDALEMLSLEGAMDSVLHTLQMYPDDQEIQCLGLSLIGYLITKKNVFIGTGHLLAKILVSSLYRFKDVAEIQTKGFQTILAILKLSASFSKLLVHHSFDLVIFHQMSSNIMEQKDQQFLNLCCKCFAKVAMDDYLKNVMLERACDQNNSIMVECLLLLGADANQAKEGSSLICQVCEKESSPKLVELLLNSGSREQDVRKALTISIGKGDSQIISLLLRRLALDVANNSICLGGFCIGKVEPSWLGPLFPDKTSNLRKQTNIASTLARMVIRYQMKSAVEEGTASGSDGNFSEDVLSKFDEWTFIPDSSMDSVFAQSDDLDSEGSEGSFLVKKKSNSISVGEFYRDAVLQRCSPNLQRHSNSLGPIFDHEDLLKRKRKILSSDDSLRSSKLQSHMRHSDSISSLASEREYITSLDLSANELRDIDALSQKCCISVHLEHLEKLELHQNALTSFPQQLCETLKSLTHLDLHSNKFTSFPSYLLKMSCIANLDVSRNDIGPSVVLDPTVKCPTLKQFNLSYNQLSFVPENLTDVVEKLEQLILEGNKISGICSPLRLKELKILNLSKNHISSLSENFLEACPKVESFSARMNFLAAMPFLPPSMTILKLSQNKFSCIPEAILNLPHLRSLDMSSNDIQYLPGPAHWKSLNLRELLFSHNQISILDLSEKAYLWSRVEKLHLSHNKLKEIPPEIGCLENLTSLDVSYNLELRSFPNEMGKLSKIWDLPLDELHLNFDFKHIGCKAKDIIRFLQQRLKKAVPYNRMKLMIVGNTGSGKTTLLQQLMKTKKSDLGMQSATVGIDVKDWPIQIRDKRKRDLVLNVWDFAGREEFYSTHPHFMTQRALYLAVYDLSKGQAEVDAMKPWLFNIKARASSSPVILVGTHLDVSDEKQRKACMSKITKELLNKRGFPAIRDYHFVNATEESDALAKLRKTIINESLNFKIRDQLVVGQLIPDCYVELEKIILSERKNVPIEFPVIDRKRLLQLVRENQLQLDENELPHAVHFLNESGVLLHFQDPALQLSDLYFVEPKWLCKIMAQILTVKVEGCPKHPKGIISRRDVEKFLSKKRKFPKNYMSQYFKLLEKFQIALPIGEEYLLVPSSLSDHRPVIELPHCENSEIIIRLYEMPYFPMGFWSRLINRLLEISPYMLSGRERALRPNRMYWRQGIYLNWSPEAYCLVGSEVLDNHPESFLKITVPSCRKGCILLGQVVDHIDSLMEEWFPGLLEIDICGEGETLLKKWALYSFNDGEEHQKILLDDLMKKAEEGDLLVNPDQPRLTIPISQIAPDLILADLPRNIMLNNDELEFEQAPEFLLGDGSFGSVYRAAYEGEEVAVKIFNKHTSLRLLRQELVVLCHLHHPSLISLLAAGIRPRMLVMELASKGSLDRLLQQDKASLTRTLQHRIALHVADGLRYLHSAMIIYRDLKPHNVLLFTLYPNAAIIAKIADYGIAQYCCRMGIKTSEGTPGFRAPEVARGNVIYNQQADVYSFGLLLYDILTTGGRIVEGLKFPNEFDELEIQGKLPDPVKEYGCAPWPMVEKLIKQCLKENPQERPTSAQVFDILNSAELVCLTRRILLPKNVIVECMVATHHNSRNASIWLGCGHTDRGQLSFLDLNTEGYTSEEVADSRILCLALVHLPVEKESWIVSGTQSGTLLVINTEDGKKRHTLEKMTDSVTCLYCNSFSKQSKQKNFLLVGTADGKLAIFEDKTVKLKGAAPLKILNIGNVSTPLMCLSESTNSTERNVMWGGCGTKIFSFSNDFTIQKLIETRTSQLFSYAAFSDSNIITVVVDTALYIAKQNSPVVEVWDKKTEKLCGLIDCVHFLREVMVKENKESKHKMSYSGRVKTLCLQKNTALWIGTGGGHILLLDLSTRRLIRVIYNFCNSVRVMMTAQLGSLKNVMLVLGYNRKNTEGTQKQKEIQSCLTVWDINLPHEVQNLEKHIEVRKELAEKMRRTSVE

[6] = Half life in Sprague-Dawley rat at 20 mg/kg, po measured upto 24 hrs by LC/MS/MS analysis; format: ADME, organism-based; settings: in vivo
[7] = tested on: MV4-11; assay: Induction of cell cylce arrest in human MV4-11 cells assessed as accumulation of cells at sub G1 phase at 3 uM after 72 hrs by RNase A/propidium iodide staining based flow cytometry (reference value: 1.58%); format: functional; in short: as §1
[8] = biological target: T1, Leucine-rich repeat serine/threonine-protein kinase 2; assay: Inhibition of human LRRK2 at 1 uM using RLGRDKYKTLRQIRQ as substrate after 40 mins in presence of [gamma-33ATP] by scintillation counting based radiometry assay relative to control
[9] = biological target: CDK9/cyclin T1 (Homo sapiens) (UniProt O60563+P50750); assay: Inhibition of CDK9/Cyclin T1 (unknown origin) assessed as residual activity at 1 uM relative to control; format: protein-complex assay
[10] = tested on: MV4-11; assay: Induction of apoptosis in human MV4-11 cells assessed as viable cells at 10 uM after 72 hrs by Annexin V FITC/PI staining based flow cytometry analysis (reference value: 93.63%); format: functional; settings: read-out: Activity
[11] = tested on: A2780; assay: Antiproliferative activity against human A2780 cells assessed as growth inhibition incubated for 72 hrs by MTT assay; format: functional
[12] = tested on: MV4-11; assay: Induction of apoptosis in human MV4-11 cells assessed as viable cells at 3 uM after 72 hrs by Annexin V FITC/PI staining based flow cytometry analysis (reference value: 93.63%); format: functional; settings: read-out: Activity
[13] = biological target: Macrophage colony-stimulating factor 1 receptor (Homo sapiens, UniProt P07333); assay: Inhibition of human FMS using KKKSPGEYVNIEFG as substrate incubated for 40 mins in presence of [gamma-33ATP] by scintillation counting based radiometry assay
[14] = biological target: CDK8/Cyclin C (Homo sapiens, UniProt P49336); assay: Inhibition of CDK8/Cyclin C (unknown origin) using RBER-CHKtide as substrate in presence of [33P]gammaATP incubated for 60 mins by microplate scintillation counter analysis
CDK8/Cyclin C, sequence (P49336 whole entry): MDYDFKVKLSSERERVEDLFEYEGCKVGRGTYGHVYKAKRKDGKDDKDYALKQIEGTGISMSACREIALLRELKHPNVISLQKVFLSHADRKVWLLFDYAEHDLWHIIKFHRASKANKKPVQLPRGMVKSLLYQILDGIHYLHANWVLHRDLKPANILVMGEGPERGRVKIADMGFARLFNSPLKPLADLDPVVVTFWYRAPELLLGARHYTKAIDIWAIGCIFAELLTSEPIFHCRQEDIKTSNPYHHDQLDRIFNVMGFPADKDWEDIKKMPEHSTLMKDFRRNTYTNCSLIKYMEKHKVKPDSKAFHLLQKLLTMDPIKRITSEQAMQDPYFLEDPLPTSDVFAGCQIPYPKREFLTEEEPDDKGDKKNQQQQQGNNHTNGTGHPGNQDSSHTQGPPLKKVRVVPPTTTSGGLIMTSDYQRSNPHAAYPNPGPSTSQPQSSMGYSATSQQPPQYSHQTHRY
CDK8/Cyclin C, sequence (P24863 whole entry, further chain): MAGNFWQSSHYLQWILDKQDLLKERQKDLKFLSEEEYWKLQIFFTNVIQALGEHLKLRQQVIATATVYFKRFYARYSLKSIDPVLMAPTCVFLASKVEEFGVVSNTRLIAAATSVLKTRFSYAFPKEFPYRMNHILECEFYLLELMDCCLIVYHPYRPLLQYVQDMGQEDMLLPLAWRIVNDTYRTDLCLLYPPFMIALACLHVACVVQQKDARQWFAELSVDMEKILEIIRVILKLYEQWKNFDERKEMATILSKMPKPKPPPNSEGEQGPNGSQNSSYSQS

[15] = Half life in Sprague-Dawley rat at 5 mg/kg, iv measured upto 24 hrs by LC/MS/MS analysis; format: ADME, organism-based; settings: in vivo
[16] = Volume of distribution at steady state in Sprague-Dawley rat at 5 mg/kg, iv measured upto 24 hrs by LC/MS/MS analysis; format: ADME, organism-based; settings: in vivo, read-out: Vdss
[17] = Half life in BALB/c mouse at 2 mg/kg, iv measured upto 24 hrs by LC/MS/MS analysis; format: ADME, organism-based; settings: in vivo
[18] = tested on: MV4-11; assay: Induction of cell cylce arrest in human MV4-11 cells assessed as accumulation of cells at sub G1 phase at 10 uM after 72 hrs by RNase A/propidium iodide staining based flow cytometry (reference value: 1.58%); format: functional; in short: as §1
[19] = biological target: Glycogen synthase kinase-3 alpha (Homo sapiens) (UniProt P49840); assay: Inhibition of GSK3alpha (unknown origin) assessed as residual activity at 1 uM relative to control
[20] = Clearance in Sprague-Dawley rat at 5 mg/kg, iv measured upto 24 hrs by LC/MS/MS analysis; format: ADME, organism-based; settings: in vivo
[21] = Oral bioavailability in Sprague-Dawley rat at 20 mg/kg measured upto 24 hrs by LC/MS/MS analysis; format: ADME, organism-based; settings: in vivo
[22] = Tmax in Sprague-Dawley rat at 20 mg/kg, po measured upto 24 hrs by LC/MS/MS analysis; format: ADME, organism-based; settings: in vivo
[23] = AUC in BALB/c mouse at 10 mg/kg, po measured upto 24 hrs by LC/MS/MS analysis; format: ADME, organism-based; parameters: route oral, dose 10 mg/kg, time <=24; settings: in vivo
[24] = tested on: MV4-11; assay: Induction of cell cylce arrest in human MV4-11 cells assessed as accumulation of cells at G2 phase at 10 uM after 72 hrs by RNase A/propidium iodide staining based flow cytometry (reference value: 12.61%); format: functional; in short: as §1
[25] = Cmax in Sprague-Dawley rat at 5 mg/kg, iv measured upto 24 hrs by LC/MS/MS analysis; format: ADME, organism-based; parameters: route intravenous, dose 5 mg/kg, time <=24; settings: in vivo
[26] = tested on: MV4-11; assay: Induction of cell cylce arrest in human MV4-11 cells assessed as accumulation of cells at S phase at 3 uM after 72 hrs by RNase A/propidium iodide staining based flow cytometry (reference value: 18.81%); format: functional; in short: as §1
[27] = Dissociation constant, pKa of the compound by fast UV-spectrometric titration method; format: physicochemical
[28] = tested on: MV4-11; assay: Induction of apoptosis in human MV4-11 cells assessed as necrotic cells at 10 uM after 72 hrs by Annexin V FITC/PI staining based flow cytometry analysis (reference value: 0.23%); format: functional
[29] = Tmax in BALB/c mouse at 10 mg/kg, po measured upto 24 hrs by LC/MS/MS analysis; format: ADME, organism-based; settings: in vivo
[30] = biological target: Cyclin-dependent kinase 1/cyclin B1 (Homo sapiens) (UniProt P06493+P14635); assay: Inhibition of CDK1/Cyclin B (unknown origin) assessed as residual activity at 1 uM relative to control; format: protein-complex assay
Cyclin-dependent kinase 1/cyclin B1 (Homo sapiens), sequence (P06493 whole entry, looked up): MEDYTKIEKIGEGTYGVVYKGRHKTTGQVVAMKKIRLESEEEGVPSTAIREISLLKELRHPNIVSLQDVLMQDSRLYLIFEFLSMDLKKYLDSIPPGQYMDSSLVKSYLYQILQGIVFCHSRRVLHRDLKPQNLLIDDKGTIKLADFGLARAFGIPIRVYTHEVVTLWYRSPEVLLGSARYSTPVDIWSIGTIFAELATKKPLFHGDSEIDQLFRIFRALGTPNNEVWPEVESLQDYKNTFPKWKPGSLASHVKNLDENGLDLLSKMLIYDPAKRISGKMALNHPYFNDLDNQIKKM
Cyclin-dependent kinase 1/cyclin B1 (Homo sapiens), sequence (P14635 whole entry, looked up): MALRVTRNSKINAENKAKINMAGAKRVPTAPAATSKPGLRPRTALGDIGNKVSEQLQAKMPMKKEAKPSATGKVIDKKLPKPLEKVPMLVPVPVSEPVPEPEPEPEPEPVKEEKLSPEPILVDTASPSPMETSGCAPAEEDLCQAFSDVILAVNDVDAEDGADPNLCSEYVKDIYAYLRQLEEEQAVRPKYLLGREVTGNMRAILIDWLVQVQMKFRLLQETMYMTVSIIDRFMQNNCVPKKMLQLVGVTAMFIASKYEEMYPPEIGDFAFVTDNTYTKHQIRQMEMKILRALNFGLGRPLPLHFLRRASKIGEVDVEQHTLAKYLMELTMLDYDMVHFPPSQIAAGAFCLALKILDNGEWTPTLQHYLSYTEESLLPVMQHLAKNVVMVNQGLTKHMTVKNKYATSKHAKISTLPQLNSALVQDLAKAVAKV

[31] = tested on: MV4-11; assay: Antiproliferative activity against human MV4-11 cells assessed as growth inhibition after 72 hrs by resazurin assay; format: functional
In short: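 MV4-11 cells kept at 37 °C with 5% CO2 in ATCC-recommended medium plus 10% FBS. In-house resazurin viability assay after 72 h exposure. GI50 reported as mean ± standard deviation from at least two replicates.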

Receptor-type tyrosine-protein kinase FLT3 (Homo sapiens), sequence (P36888 whole entry): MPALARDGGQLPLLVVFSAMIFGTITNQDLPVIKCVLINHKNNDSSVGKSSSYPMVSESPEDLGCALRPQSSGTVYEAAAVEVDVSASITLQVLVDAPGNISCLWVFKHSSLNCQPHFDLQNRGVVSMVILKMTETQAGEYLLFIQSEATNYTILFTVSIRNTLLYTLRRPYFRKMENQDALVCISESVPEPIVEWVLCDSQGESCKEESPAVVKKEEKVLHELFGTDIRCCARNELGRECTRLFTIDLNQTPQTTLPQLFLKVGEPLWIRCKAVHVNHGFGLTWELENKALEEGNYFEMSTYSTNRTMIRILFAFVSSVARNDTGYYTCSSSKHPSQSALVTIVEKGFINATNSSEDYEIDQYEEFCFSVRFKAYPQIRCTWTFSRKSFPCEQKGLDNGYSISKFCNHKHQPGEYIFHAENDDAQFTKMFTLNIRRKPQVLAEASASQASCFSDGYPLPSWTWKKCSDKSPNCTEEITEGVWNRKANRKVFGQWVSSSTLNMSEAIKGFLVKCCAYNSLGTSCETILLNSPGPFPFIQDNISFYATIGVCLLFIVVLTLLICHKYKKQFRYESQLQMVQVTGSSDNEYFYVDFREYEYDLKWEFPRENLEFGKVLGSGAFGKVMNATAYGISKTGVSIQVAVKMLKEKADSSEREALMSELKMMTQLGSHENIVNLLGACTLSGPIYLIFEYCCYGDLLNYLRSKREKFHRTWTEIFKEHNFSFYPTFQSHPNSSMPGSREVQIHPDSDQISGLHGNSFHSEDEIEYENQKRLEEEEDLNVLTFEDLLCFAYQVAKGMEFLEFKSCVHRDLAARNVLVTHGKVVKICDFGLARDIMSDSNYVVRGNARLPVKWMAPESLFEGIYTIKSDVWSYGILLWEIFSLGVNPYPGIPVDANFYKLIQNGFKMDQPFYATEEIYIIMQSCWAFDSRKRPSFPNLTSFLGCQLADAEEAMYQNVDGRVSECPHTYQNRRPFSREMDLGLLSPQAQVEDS

Question: What does the source list for `Nc1ncc(-c2cc3ccccc3o2)c(N2CCC3(CCNC3=O)CC2)c1Cl`?
Answer: inhibition [1]: > 50%; Activity [2]: 1.81%; Activity [3]: 8.11%; Tmax [4]: 1.8 min; Ki [5]: 0.051 µM; half-life [6]: 419 min; Activity [7]: 1.73%; inhibition [8]: > 50%; Activity [9]: 61%; viability at 10 µM [10]: 83.4%; GI50 [11]: 5.31 µM; viability at 3 µM [12]: 89.5%; Ki [13]: 0.166 µM; Ki [14]: 0.009 µM; half-life [15]: 87 min; Vd [16]: 1.57 L/kg; half-life [17]: 22.2 min; Activity [18]: 4.89%; Activity [19]: 61%; clearance [20]: 23.8 mL/min/kg; bioavailability [21]: 70%; Tmax [22]: 240 min; AUC at 24 h [23]: 2.56 µM·h; Activity [24]: 1.83%; Cmax [25]: 9.36 µM; Activity [26]: 10.03%; pKa [27]: 5.27; Activity [28]: 0.59%; Tmax [29]: 20.4 min; Activity [30]: 61%; GI50 [31]: 0.6 µM
